Screening results from PubChem.
Shown are actives, neighbours in structure and some others; about 4.9% of the full set was active somewhere.
STAT1 inh: reduces IFN-gamma driven STAT1 reporter signal; 200,000 compounds, 0.35% hits; NIH 3T3 STAT1-luciferase reporter, luminescence; inhibition, % at 5.5 µM; AID 920;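 active = inhibition above a set limit, the mean inhibition across all tested compounds plus 3 SD, cut at about 34% in these data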;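 also: 0% = IFN-gamma with DMSO and 100% = IFN-gamma with 300 µM nifuroxazide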
STAT3 act: STAT3 signaling activation | U3A cells, IL-6 STAT3-luciferase reporter, luminescence; 100% = signal with IL-6 EC80 alone | 190,000 compounds, 0.91% hits | activation (% of control), % at 5.6 µM | AID 871;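 active = activation above the screen-wide mean of compound activation plus 3 SD, cut at about 130% in these data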;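 also: 0% = background luminescence of wells with medium and substrate only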
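Test system: human U3A cells carrying STAT3-luciferase construct; control set: IL-6-only wells as 100% reference; timing: compound pre-incubation 1 h before IL-6, then 6 h stimulation at 37 °C; also added: IL-6 stimulus at 33 ng/mL final; evaluation: % activation versus median of IL-6-stimulated wells; detection: reporter luminescence signal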
STAT3 blocker: STAT3 signaling inhibition | U3A cells, IL-6 STAT3-luciferase reporter, luminescence; host cell line lacks STAT1 | inhibition, % at 5.5 µM | 190,000 compounds, 0.89% hits | AID 862;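 active = inhibition above the mean inhibition across all screened compounds plus 3 SD, cut at about 44% in these data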;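 also: 0% = DMSO only wells and 100% = 100 µM nifuroxazide control wells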
NF-kB neuron act: raises NF-kB expression in human neuronal cells | NF-kB reporter expression; hits give high values | fold change at 12.5 µM | 190,000 compounds, 1.6% hits | AID 1239; in the data active = fold change above about 3.3
STAT1 activator: increases IFN-gamma driven STAT1 reporter signal; NIH 3T3 STAT1-luciferase reporter, luminescence; 100% = IFN-gamma alone, no compound; activation (% of control), % at 5.5 µM; 200,000 compounds, 2.6% hits; AID 932;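 active = activation above the screen-wide mean activation plus 3 SD, cut at about 130% in these data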;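 also: raw ratio to IFN-gamma control signal so 100% means no change and 0% no light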
APP 5'UTR act: activates APP 5'UTR luciferase reporter | SH-SY5Y APP 5'UTR luciferase reporter, luminescence; zero percent = DMSO vehicle wells | activation, % at 2 µM | 190,000 compounds, 1% hits | AID 1276;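 active = activation above a set limit, based on mean plus 3 SD of controls, cut at about 140% in these data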
Active calls of the source: *; . = no result shown.

SMILES | STAT1 inh | STAT3 act | STAT3 blocker | NF-kB neuron act | STAT1 activator | APP 5'UTR act
COc1ccccc1Cc1nc(-c2ccncc2)no1 | -5.8 | 91.6 | 10.9 | 1.19 | 106.1 | 16.5
Cc1ccc(S(=O)(=O)N(C)C)cc1NC(=S)N1CCN(Cc2ccc3c(c2)OCO3)CC1 | 15.7 | 81.8 | 27.3 | 1.39 | 84.2 | 5.3
Fc1ccccc1CSc1nc2ccccc2[nH]1 | -38.9 | 92.1 | 9.6 | 10.1* | 135.7* | 198.0*
O=C(O)C1CCN(c2ccc(Cl)nn2)CC1 | -8.8 | 101.2 | 2.1 | 1.28 | 107.0 | 19.6
O=C(CCl)N(Cc1ccccc1)c1ccccc1 | 16.8 | 82.9 | 22.6 | 0.13 | 83.5 | -9.7
Nc1nc(COc2ccc(Cl)cc2)cs1 | -40.1 | 97.1 | 5.9 | 1.12 | 136.6* | 53.2
COc1cccc(C(=O)Oc2c(CN3CCOCC3)cc(Cl)c3cccnc23)c1 | -1.6 | 95.7 | 6.8 | 4.57* | 101.5 | -37.9
O=C(Nc1nnc(Cc2ccccc2)s1)c1ccco1 | -19.9 | 109.3 | -14.6 | 1.58 | 118.4 | 15.3
Cc1cccc(-n2c(C)cc(C=C3C(=O)c4ccccc4C3=O)c2C)c1 | -1.0 | 95.3 | 15.5 | 0.71 | 100.9 | 5.8
O=C1NC(c2ccc(Cl)cc2)=COc2ccccc21 | -9.4 | 97.8 | 6.6 | 1.04 | 108.4 | 13.6
Clc1ccc(-n2ncc3c(NCc4ccccn4)ncnc32)cc1 | -54.6 | 103.1 | 1.4 | 2.64 | 149.6* | 25.7
COC(=O)c1ccc(N2C(=O)C3CC(C)=C(C)CC3C2=O)cc1 (configuration not stated) | 5.9 | 94.3 | 11.4 | . | 93.1 | 10.8
Clc1ccc(Br)cc1-c1nc(-c2cccnc2)no1 | -5.6 | 140.8* | -43.1 | . | 105.1 | 9.9
Cc1ccc(C(=O)/C=C/c2cn(CN3CCN(C)CC3)c3ccccc23)cc1 | -24.3 | 89.5 | 16.7 | 7.28* | 122.5 | 76.4
COC(=O)c1ccc(N/C(=N/S(=O)(=O)c2ccccc2)c2ccccc2)cc1 | 3.0 | 110.0 | -5.5 | 0.93 | 97.3 | 2.3
C=C(C)CNC(=O)CCc1nnc(Cc2cccc(C(F)(F)F)c2)o1 | -45.8 | 106.1 | -4.8 | 2.67 | 140.2* | 57.1
Cc1nc(Sc2nnnn2C)c2c3c(sc2n1)CCC3 | 15.3 | 96.5 | 6.7 | 12.3* | 86.0 | -6.5
COc1ccc(-c2nnc(SCC(=O)Nc3cccc(Cl)c3)o2)cc1 | -7.0 | 101.4 | 3.8 | 1.19 | 106.4 | 213.7*
Cc1c(NC(=O)c2cccc(-c3cc4ccccc4oc3=O)c2)cccc1-c1nc2ncccc2o1 | -10.2 | 93.7 | 6.7 | 1.22 | 109.3 | 1.6
CNC(=O)c1cc2c(ccc3ccccc32)o1 | -35.6 | 96.0 | 13.4 | 1.33 | 133.0* | 27.1
O=C(O)c1cccc(N2C(=O)/C(=C/c3ccc([N+](=O)[O-])cc3)C=C2c2ccccc2)c1 | 39.5* | 46.1 | 66.3* | 1.1 | 62.4 | -6.4
CCNC(=S)Nc1ccc(-c2nc3ccccc3[nH]2)cc1 | -37.6 | 91.0 | 15.4 | 2.63 | 131.6* | 109.9
Fc1ccccc1Nc1n[nH]c(=S)s1 | -20.6 | 101.8 | 5.8 | 0.91 | 117.5 | 48.1
Cc1cc(N/N=C/c2ccncc2)nc2ccccc12 | -50.8 | 98.6 | 10.6 | 0.93 | 147.2* | 97.9
CSc1ccc(C2c3[nH]c4ccccc4c3CCN2C(=O)c2cc(C)n(C)n2)cc1 (configuration not stated) | -34.9 | 148.0* | -47.0 | 2.6 | 132.3* | 71.5
SMILES | STAT1 inh | STAT3 act | STAT3 blocker | NF-kB neuron act | STAT1 activator | APP 5'UTR act
CCNC(=S)Nc1nc2c(cc1C(=O)OCC)CCCC2 | -6.4 | 96.2 | 7.3 | 1.16 | 105.8 | 16.1
COC(=O)c1cn(CC(=O)N2C(C)CCCC2C)c2ccccc12 (configuration not stated) | -8.0 | 104.0 | -0.9 | 0.91 | 103.6 | 13.9
CCc1cccc2c(C(=O)COC(=O)c3ccc(O)cc3)c[nH]c12 | -35.9 | 114.1 | -13.8 | 1.28 | 131.6* | 1.5
CCN=c1scc(-c2ccco2)n1/N=C/c1ccc(OC)c(O)c1 | 10.6 | 83.8 | 24.1 | 3.99* | 90.3 | 181.7*
O=C(N/N=C/c1cccs1)c1c[nH]c2ccccc12 | -31.5 | 102.5 | -3.4 | 2.3 | 128.6* | 43.8
COC(=O)c1ccc2nc(-c3cccc(N)c3)cn2c1 | 60.0* | 37.0 | 74.5* | 2.07 | 44.5 | 56.3
O=C1OC(Nc2cc(Br)cc3cccnc23)c2ccccc21 (configuration not stated) | 5.3 | 133.0* | -38.8 | 0.86 | 95.3 | 12.2
